Source: paper PMC6510378 (Clinical and Translational Science, 2019)

Legend:
[1] = mice, available in vivo pharmacology data; cited from earlier work
[2] = Safety and tolerability, MAD study; type: in vivo, human; details: for Any TEAE / Drug-related TEAE / Number of TEAEs / Number of drug-related TEAEs / TEAE: Constipation / TEAE: Gastrointestinal disorders / TEAE: General disorders and administration site conditions / TEAE: Headache / TEAE: Medical device site reaction / TEAE: Nervous system disorders / TEAE: Skin and subcutaneous tissue disorders: MAD study
Outline: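 Safety was assessed from treatment-emergent adverse events: nature, frequency, severity, onset/offset and relatedness to study drug, coded by MedDRA system organ class. Also assessed were haematology, serum chemistry, urinalysis, physical examination with vital signs, and ECGs. CNS scales used were Bond and Lader VAS, ARCI-49 and Profile of Mood States. Data were summarized descriptively.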

[3] = MAD study part 1; type: in vivo, human
Outline: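 Healthy young Japanese, young non-Japanese and elderly non-Japanese adults got a single oral dose (10, 20 or 50 mg) or placebo on day 1. After a 4-day washout, dosing was once daily on days 5–18. PK-day doses were taken with 240 mL water after a 10-hour fast, with no food for 4 h. Plasma drug was measured by validated HPLC-MS/MS. Values below the limit of quantification were set to zero.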

[4] = 4-week toxicology; type: in vivo; details: 4-week toxicology data, most sensitive species (rat)
[5] = tested on: hypothalamic‐pituitary‐adrenal (HPA) axis; assay: HPA axis endocrine markers; type: in vivo, human
Outline: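 Healthy young non-Japanese adults, open-label low-dose part. 0.7 or 2 mg was given as a single oral dose on day 1, then after a 6-day washout once daily. 0.4 mg was given once daily on days 1–14. 0.2 mg followed a 3 mg loading dose on day 1, days 2–14. Baseline urine endocrine markers were taken day –1. Urine cortisol came from first morning void. ACTH and DHEA-s were plasma. Follow-up sampling ran days 16–21 and day 28.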

[6] = MAD part 1, day 1 single dose 10 mg, young Japanese, n=8
[7] = MAD part 1, day 1 single dose 20 mg, elderly non-Japanese, n=9
[8] = MAD part 1, day 1 single dose 20 mg, young Japanese, n=8
[9] = MAD part 1, day 1 single dose 20 mg, young non-Japanese, n=8
[10] = MAD part 1, day 1 single dose 50 mg, young Japanese, n=8
[11] = MAD part 1, day 1 single dose 50 mg, young non-Japanese, n=8
[12] = MAD part 1, day 18 multiple dose q.d. 14 days 10 mg, young Japanese, n=8
[13] = MAD part 1, day 18 multiple dose q.d. 14 days 20 mg, elderly non-Japanese, n=9
[14] = MAD part 1, day 18 multiple dose q.d. 14 days 20 mg, young Japanese, n=8
[15] = MAD part 1, day 18 multiple dose q.d. 14 days 20 mg, young non-Japanese, n=8
[16] = MAD part 1, day 18 multiple dose q.d. 14 days 50 mg, young Japanese, n=8
[17] = MAD part 1, day 18 multiple dose q.d. 14 days 50 mg, young non-Japanese, n=7

Cn1c(-c2ccc(C(N)=O)cc2F)nnc1C(C)(C)Oc1c(F)cc(Cl)cc1F [ASP3662]
minimal pharmacological active oral dose [1]: 0.03 mg/kg
subjects with TEAE headache ([2]; MAD part 2, 0.2 mg): 2 n
subjects with TEAE headache ([2]; MAD part 2, 0.4 mg): 1 n
subjects with TEAE headache ([2]; MAD part 2, 0.7 mg): 1 n
subjects with TEAE headache ([2]; MAD part 2, 2 mg): 1 n
Any TEAE ([2]; 10 mg, n=8): 3 (37.5) n (%)
Drug-related TEAE ([2]; 10 mg, n=8): 2 (25.0) n (%)
Number of TEAEs ([2]; 10 mg, n=8): 3
Number of drug-related TEAEs ([2]; 10 mg, n=8): 2
TEAE: Constipation ([2]; 10 mg, n=8): 0 n (%)
TEAE: Gastrointestinal disorders ([2]; 10 mg, n=8): 0 n (%)
TEAE: General disorders and administration site conditions ([2]; 10 mg, n=8): 0 n (%)
TEAE: Headache ([2]; 10 mg, n=8): 0 n (%)
TEAE: Medical device site reaction ([2]; 10 mg, n=8): 0 n (%)
TEAE: Nervous system disorders ([2]; 10 mg, n=8): 0 n (%)
TEAE: Skin and subcutaneous tissue disorders ([2]; 10 mg, n=8): 1 (12.5) n (%)
Any TEAE ([2]; 20 mg, n=25): 14 (56.0) n (%)
Drug-related TEAE ([2]; 20 mg, n=25): 9 (36.0) n (%)
Number of TEAEs ([2]; 20 mg, n=25): 21
Number of drug-related TEAEs ([2]; 20 mg, n=25): 12
TEAE: Constipation ([2]; 20 mg, n=25): 1 (4.0) n (%)
TEAE: Gastrointestinal disorders ([2]; 20 mg, n=25): 1 (4.0) n (%)
TEAE: General disorders and administration site conditions ([2]; 20 mg, n=25): 3 (12.0) n (%)
TEAE: Headache ([2]; 20 mg, n=25): 5 (20.0) n (%)
TEAE: Medical device site reaction ([2]; 20 mg, n=25): 2 (8.0) n (%)
TEAE: Nervous system disorders ([2]; 20 mg, n=25): 9 (36.0) n (%)
TEAE: Skin and subcutaneous tissue disorders ([2]; 20 mg, n=25): 0 n (%)
Any TEAE ([2]; 50 mg, n=16): 6 (37.5) n (%)
Drug-related TEAE ([2]; 50 mg, n=16): 4 (25.0) n (%)
Number of TEAEs ([2]; 50 mg, n=16): 12
Number of drug-related TEAEs ([2]; 50 mg, n=16): 6
TEAE: Constipation ([2]; 50 mg, n=16): 2 (12.5) n (%)
TEAE: Gastrointestinal disorders ([2]; 50 mg, n=16): 2 (12.5) n (%)
TEAE: General disorders and administration site conditions ([2]; 50 mg, n=16): 1 (6.3) n (%)
TEAE: Headache ([2]; 50 mg, n=16): 3 (18.8) n (%)
TEAE: Medical device site reaction ([2]; 50 mg, n=16): 1 (6.3) n (%)
TEAE: Nervous system disorders ([2]; 50 mg, n=16): 3 (18.8) n (%)
TEAE: Skin and subcutaneous tissue disorders ([2]; 50 mg, n=16): 2 (12.5) n (%)
Any TEAE ([2]; ASP3662 total (10-50 mg), n=49): 23 (46.9) n (%)
Drug-related TEAE ([2]; ASP3662 total (10-50 mg), n=49): 15 (30.6) n (%)
Number of TEAEs ([2]; ASP3662 total (10-50 mg), n=49): 36
Number of drug-related TEAEs ([2]; ASP3662 total (10-50 mg), n=49): 20
TEAE: Constipation ([2]; ASP3662 total (10-50 mg), n=49): 3 (6.1) n (%)
TEAE: Gastrointestinal disorders ([2]; ASP3662 total (10-50 mg), n=49): 3 (6.1) n (%)
TEAE: General disorders and administration site conditions ([2]; ASP3662 total (10-50 mg), n=49): 4 (8.2) n (%)
TEAE: Headache ([2]; ASP3662 total (10-50 mg), n=49): 8 (16.3) n (%)
TEAE: Medical device site reaction ([2]; ASP3662 total (10-50 mg), n=49): 3 (6.1) n (%)
TEAE: Nervous system disorders ([2]; ASP3662 total (10-50 mg), n=49): 12 (24.5) n (%)
TEAE: Skin and subcutaneous tissue disorders ([2]; ASP3662 total (10-50 mg), n=49): 3 (6.1) n (%)
deaths, TEAEs leading to discontinuation, serious or drug-related TEAEs ([2]; both SAD and MAD studies): No deaths, TEAEs leading to discontinuation, serious TEAEs
potentially clinically significant orthostatic pulse rate measurements ([2]; elderly subjects who received ASP3662): 44.4%
overall safety and tolerability ([2]; multiple oral doses up to 50 mg for 14 days): safe and well tolerated
CL/F, Mean (SD) [3, 6]: 9.254 (4.086) L/hour
CL/F, Median [3, 6]: 7.651 L/h
CL/F, Min–max [3, 6]: 5.05 to 15.3 L/h
CL/F, Mean (SD) [3, 7]: 6.99 (2.152) L/hour
CL/F, Median [3, 7]: 6.567 L/h
CL/F, Min–max [3, 7]: 3.8 to 10.4 L/h
CL/F, Mean (SD) [3, 8]: 9.993 (2.926) L/hour
CL/F, Median [3, 8]: 9.182 L/h
CL/F, Min–max [3, 8]: 6.03 to 15.0 L/h
CL/F, Mean (SD) [3, 9]: 7.412 (2.61) L/hour
CL/F, Median [3, 9]: 7.279 L/h
CL/F, Min–max [3, 9]: 4.33 to 11.7 L/h
CL/F, Mean (SD) [3, 10]: 6.758 (1.787) L/hour
CL/F, Median [3, 10]: 6.240 L/h
CL/F, Min–max [3, 10]: 4.30 to 9.40 L/h
CL/F, Mean (SD) [3, 11]: 7.005 (2.789) L/hour
CL/F, Median [3, 11]: 7.259 L/h
CL/F, Min–max [3, 11]: 2.53 to 10.1 L/h
CL/F, Mean (SD) [3, 12]: 6.07 (2.591) L/hour
CL/F, Median [3, 12]: 5.708 L/h
CL/F, Min–max [3, 12]: 3.02 to 9.87 L/h
Ctrough, Mean (SD) [3, 12]: 37.65 (30.42) ng/mL
Ctrough, Median [3, 12]: 24.76 ng/mL
Ctrough, Min–max [3, 12]: 13.5 to 84.0 ng/mL
CL/F, Mean (SD) [3, 13]: 5.675 (1.649) L/hour
CL/F, Median [3, 13]: 5.675 L/h
CL/F, Min–max [3, 13]: 2.81 to 8.51 L/h
Ctrough, Mean (SD) [3, 13]: 63.58 (49.38) ng/mL
Ctrough, Median [3, 13]: 52.25 ng/mL
Ctrough, Min–max [3, 13]: 26.1 to 184 ng/mL
CL/F, Mean (SD) [3, 14]: 8.322 (2.562) L/hour
CL/F, Median [3, 14]: 8.117 L/h
CL/F, Min–max [3, 14]: 4.47 to 13.5 L/h
Ctrough, Mean (SD) [3, 14]: 34.01 (24.86) ng/mL
Ctrough, Median [3, 14]: 26.35 ng/mL
Ctrough, Min–max [3, 14]: 13.7 to 92.1 ng/mL
CL/F, Mean (SD) [3, 15]: 6.487 (2.372) L/hour
CL/F, Median [3, 15]: 6.473 L/h
CL/F, Min–max [3, 15]: 3.64 to 10.3 L/h
Ctrough, Mean (SD) [3, 15]: 58.68 (40.91) ng/mL
Ctrough, Median [3, 15]: 42.71 ng/mL
Ctrough, Min–max [3, 15]: 19.9 to 132 ng/mL
CL/F, Mean (SD) [3, 16]: 10.46 (12.75) L/hour
CL/F, Median [3, 16]: 6.58 L/h
CL/F, Min–max [3, 16]: 3.80 to 41.8 L/h
Ctrough, Mean (SD) [3, 16]: 115.3 (59.73) ng/mL
Ctrough, Median [3, 16]: 103.3 ng/mL
Ctrough, Min–max [3, 16]: 21.0 to 223 ng/mL
CL/F, Mean (SD) [3, 17]: 5.507 (2.275) L/hour
CL/F, Median [3, 17]: 5.607 L/h
CL/F, Min–max [3, 17]: 1.86 to 8.76 L/h
Ctrough, Mean (SD) [3, 17]: 261.3 (267.1) ng/mL
Ctrough, Median [3, 17]: 175.2 ng/mL
Ctrough, Min–max [3, 17]: 60.4 to 841 ng/mL
maximum recommended starting dose derived from the no observed adverse effect level [4]: 10 mg
effects on ACTH, DHEA‐s and 24‐hour total urine glucocorticoids ([5]; MAD part 2, low dose): activation of the HPA axis
effect on urine cortisol levels ([5]; despite full 11β‐HSD1 inhibition, part 2 low dose): no significant effects
